Assays:
[1] = Volume of distribution at steady state in Wistar Han rat at […], iv; format: ADME, organism-based; details: in vivo, read-out: Vdss
[2] = Permeability from apical to basolateral side of human Caco2 cells; format: ADME, cell-based; details: Caco-2, read-out: permeability
[3] = Oral bioavailability in Wistar Han rat at 10 umol/kg; format: ADME, organism-based; details: in vivo
Method in brief: (§1)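 Wistar Han rats dosed orally with a suspension, at 10 mg/kg or 10 µmol/kg. Plasma taken at several time points and quantified by HPLC-MS/MS. Bioavailability derived by non-compartmental analysis.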

[4] = Mean residence time in Wistar Han rat at […], iv; format: ADME, organism-based; details: in vivo
[5] = Permeability from basolateral to apical side of human Caco2 cells; format: ADME, cell-based; details: Caco-2, read-out: permeability
[6] = Ratio of drug uptake in brain to plasma of Wistar Han rat; format: ADME; details: brain and plasma, read-out: BPR
[7] = Volume of distribution at steady state in Wistar Han rat at 1 mg/kg, iv; format: ADME, organism-based; parameters: dose 1 mg/kg, route intravenous; details: in vivo, read-out: Vdss
Method in brief: (§2)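 Wistar Han or Sprague Dawley rats given 1 mg/kg iv as a solution or 5 mg/kg po as a suspension. Plasma taken at several time points and quantified by HPLC-MS/MS. Parameters derived by non-compartmental analysis.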

[8] = Oral bioavailability in Wistar Han rat at 5 mg/kg; format: ADME, organism-based; details: in vivo; method in brief: as §2
[9] = Mean residence time in Wistar Han rat at 1 mg/kg, iv; format: ADME, organism-based; parameters: dose 1 mg/kg, route intravenous; details: in vivo; method in brief: as §2
[10] = Oral bioavailability in Wistar Han rat at 10 mg/kg; format: ADME, organism-based; details: in vivo; method in brief: as §1

Structure (SMILES): CC(C)(C)c1cc(NC(=O)[C@@H]2CCC(=O)N2c2ccc(C(F)(F)F)cc2)on1
- Vd [1]: 3.8 L/kg
- Papp A→B [2]: 14 ×10⁻⁶ cm/s
- bioavailability [3]: 88%
- MRT [4]: 6 h
- Papp B→A [5]: 7.5 ×10⁻⁶ cm/s
- Kp [6]: 0.9

Structure (SMILES): CC(C)(C)c1cc(NC(=O)[C@@H]2CCCN2c2ccc(Cl)cc2)no1
- Vd [7]: 7.9 L/kg
- Papp A→B [2]: 24 ×10⁻⁶ cm/s
- bioavailability [8]: 5%
- MRT [9]: 1 h
- Papp B→A [5]: 18 ×10⁻⁶ cm/s

Structure (SMILES): CC(C)(C)c1cc(NC(=O)[C@@H]2C[C@@H](O)CN2CC2CCOCC2)on1 (relative stereo)
- Vd [1]: 1.3 L/kg
- bioavailability [3]: 18%
- MRT [4]: 0.34 h

Structure (SMILES): CC(C)(C)c1cc(NC(=O)[C@@H]2CCC(=O)N2c2ccc(Cl)cc2)on1
- Vd [7]: 4.5 L/kg
- Papp A→B [2]: 11 ×10⁻⁶ cm/s
- MRT [9]: 1.3 h
- Papp B→A [5]: 23 ×10⁻⁶ cm/s
- bioavailability [10]: 44%
- Kp [6]: 0.41

From ChEMBL document CHEMBL3352390, “Selective CB2 receptor agonists. Part 2: Structure-activity relationship studies and optimization of proline-based compounds” (Bioorg Med Chem Lett, 2015)
